Laboratory results reported in PubChem BioAssay.
The source made the active and inactive calls.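 Rule for the calls, unless noted: active = inhibition at or above 50% relative to wild type and mutant plate controls; inactive = inhibition below 50%.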

What was measured:
[1] = inhibitors of TNFa-induced NFkB p65 translocation, primary screen, imaging, HUVEC, MLSMR starter and 10KST1 sets (AID 438;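 active = inhibition above 20% together with a positive visual image hit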;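 note: compound added about 3h40 before a 20 min TNFalpha stimulation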;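 for inhibition: signal is the nuclear over cytoplasmic p65 intensity ratio per well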); settings: HUVEC TNFa-induced p65 nuclear translocation; cell count: measured here: nuclei count (cytotoxicity indicator), at 2.08 µM; inhibition: at 2 µM, stronger effect = higher value, 0% TNFa-plus-vehicle, 100% no-TNFa wells
[2] = endothelial E-selectin expression blockers – imaging, HUVEC, immunofluorescence, MLSMR starter and 10KST1 sets, primary screen (AID 487;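 active = visually confirmed hit in the image check and inhibition above 20%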;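 for inhibition: signal is fraction of cell area covered by stained E-selectin grains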;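 for nuclei count: 100% = median nuclei count of all wells on the same plate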); settings: HUVEC TNFalpha-induced E-selectin immunofluorescence imaging, at 2 µM; inhibition: stronger effect = higher value; nuclei count: measured here: cell number, toxicity
[3] = Primary imaging screen for DUSP6 inhibitors that restore phospho-Erk in transfected HeLa cells, chemical complementation (AID 609;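 active = compounds giving at least 50% inhibition in the cell-based MKP-3 phosphatase rescue imaging test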;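 for inhibition: phospho-Erk level distribution per well compared with pooled transfected vehicle control wells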); settings: HeLa MKP-3 transfected, phospho-Erk imaging KS statistic, at 10 µM, cells stimulated with TPA for 15 min
[4] = molecular target: Dual specificity protein phosphatase 6 (Homo sapiens) (UniProt Q16828); test: as above; settings: HeLa MKP-3 transfected, phospho-Erk imaging KS statistic; at 10 µM; stronger effect = higher value; cells stimulated with TPA for 15 min
Chain of Dual specificity protein phosphatase 6 (Homo sapiens) (Q16828 whole entry, looked up): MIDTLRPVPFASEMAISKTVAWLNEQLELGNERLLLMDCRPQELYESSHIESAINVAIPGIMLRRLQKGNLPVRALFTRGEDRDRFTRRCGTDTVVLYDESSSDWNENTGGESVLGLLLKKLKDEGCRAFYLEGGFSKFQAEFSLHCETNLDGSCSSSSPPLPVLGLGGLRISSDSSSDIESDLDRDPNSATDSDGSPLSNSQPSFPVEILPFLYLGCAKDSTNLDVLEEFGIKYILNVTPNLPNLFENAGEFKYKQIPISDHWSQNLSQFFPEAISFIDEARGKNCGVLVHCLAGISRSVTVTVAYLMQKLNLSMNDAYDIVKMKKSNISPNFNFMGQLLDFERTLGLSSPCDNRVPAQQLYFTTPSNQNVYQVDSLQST

[5] = molecular target: Voltage-gated potassium channel subunit beta-2 (Rattus norvegicus) (UniProt P62483); test: inhibitors of rat Kvbeta2 reductase activity – biochemical, NADPH fluorescence, primary screen (AID 622;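 active = fluorescence slope higher than the sample average by over 3 SD, cut at about -0.22 in these data, passing the limit was not always enough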;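 note: slope of raw intensity against log time taken from 70 to 1610 s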); settings: recombinant KvBeta, 4-cyanobenzaldehyde reduction, at 10 µM, stronger effect = higher value
Chain of Voltage-gated potassium channel subunit beta-2 (Rattus norvegicus) (P62483 whole entry, looked up): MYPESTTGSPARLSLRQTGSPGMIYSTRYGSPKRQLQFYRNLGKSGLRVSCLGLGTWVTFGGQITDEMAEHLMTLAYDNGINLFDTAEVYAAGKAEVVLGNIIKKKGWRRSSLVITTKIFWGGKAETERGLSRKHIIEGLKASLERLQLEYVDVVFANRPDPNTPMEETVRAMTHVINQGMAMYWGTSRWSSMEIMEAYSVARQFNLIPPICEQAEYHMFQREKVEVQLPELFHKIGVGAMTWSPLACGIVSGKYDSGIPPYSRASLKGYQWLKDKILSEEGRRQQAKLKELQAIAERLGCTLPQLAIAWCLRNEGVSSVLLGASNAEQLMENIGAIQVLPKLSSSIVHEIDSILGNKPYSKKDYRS

[6] = molecular target: Voltage-gated potassium channel subunit beta-2 (Rattus norvegicus) (UniProt P62483); test: enhancers of rat Kvbeta2 NADPH turnover – biochemical, NADPH fluorescence, primary screen (AID 623;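 active = NADPH fluorescence slope more negative than the mean of all samples by about 3 SD, 99.7% confidence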;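 note: fluorescence intensity change per second fitted from 20 to 320 s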); settings: Recombinant KvBeta, NADPH fluorescence decrease slope, 10 min; at 10 µM; stronger effect = lower value
[7] = molecular target: Muscarinic acetylcholine receptor M4 (Homo sapiens) (UniProt P08173); test: M4-linked GIRK flux change, two-sided – cell-based, HEK293 M4/GIRK, thallium flux, BTC-AM, M4 allosteric agonist project, primary screen (AID 625;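 active = fluorescence slope after compound addition differing from the mean of all tested samples at 99.7% confidence, mostly higher but some lower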;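 note: thallium influx through GIRK channels coupled to M4 in HEK293 cells with BTC-AM dye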); settings: at 10 µM, actives lie on both sides
Chain of Muscarinic acetylcholine receptor M4 (Homo sapiens) (P08173 whole entry, looked up): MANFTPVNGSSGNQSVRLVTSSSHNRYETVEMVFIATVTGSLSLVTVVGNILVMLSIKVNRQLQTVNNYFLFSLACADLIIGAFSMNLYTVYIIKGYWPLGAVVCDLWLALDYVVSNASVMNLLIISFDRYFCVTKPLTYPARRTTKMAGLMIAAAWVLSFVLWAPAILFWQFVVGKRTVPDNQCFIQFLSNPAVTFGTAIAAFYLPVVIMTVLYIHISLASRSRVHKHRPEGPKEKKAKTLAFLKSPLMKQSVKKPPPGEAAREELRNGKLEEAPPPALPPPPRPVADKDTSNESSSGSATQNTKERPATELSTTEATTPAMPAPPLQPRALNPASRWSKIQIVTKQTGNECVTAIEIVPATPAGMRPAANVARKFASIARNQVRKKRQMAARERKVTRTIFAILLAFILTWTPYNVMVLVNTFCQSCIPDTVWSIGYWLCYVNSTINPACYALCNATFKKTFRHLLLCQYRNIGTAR
Procedure, shortened: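 Material: HEK293 cells with M4 receptor and GIRK channels; Times: cells overnight at 37 °C, BTC-AM loading 1 h, reads 2 min total; Technique: kinetic BTC-AM fluorescence sampled at 1 Hz, 10 s pre-addition baseline; Read-out basis: slope over 15–24 s of trace normalized to starting intensity; Controls: carbachol positive, DMSO negative.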

[8] = inhibitors of larval lipid processing in zebrafish, primary screen, whole organism, PED6 fluorescence, gall bladder and intestine (AID 686;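 active = a full or partial loss of lipid-probe fluorescence in the fish gall bladder, intestine or both, judged by eye; inactive = no fluorescence loss, or compound toxic to the fish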;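 note: larvae 5 to 7 days old with five fish per well; signal comes from phospholipase A2 cleavage of quenched PED6 carried via bile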); settings: Zebrafish larvae PED6 lipid processing, fluorescence scoring; screened at 20 µM (by protocol)
Procedure, shortened: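 Incubation: overnight exposure of larvae to compound plus PED6 / Test system: live zebrafish larvae aged 5-7 days, whole organism / Amount: 5 larvae per well / Read-out basis: visual per-well fluorescence inhibition score / Signal: visual fluorescence microscopy scoring of gall bladder, gut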

[9] = loss of swimming-algae plug formation – whole organism, Chlamydomonas reinhardtii, WT vs cilia-less mutant, absorbance, 96-well, primary screen (AID 463189); settings: Chlamydomonas reinhardtii gravitaxis, OD600 absorbance, 2 days; at 10 µM; stronger effect = higher value;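 note: 0% = wild type cc124 cells in DMSO and 100% = ciliumless bld1 mutant cells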
[10] = measured here: cell density z-score
[11] = measured here: nuclear c-Myc green intensity z-score
[12] = measured here: nuclear pErk red intensity z-score, stronger effect = higher value

Row | Structure (SMILES) | cell count [1] | inhibition [1] | inhibition [2] | nuclei count [2] | z-score [3, 10] | z-score [3, 11] | z-score [3, 12] | inhibition [4] | fluorescence slope [5] | NADPH fluorescence slope [6] | fluorescence slope [7] | outcome [8] | inhibition [9]
1 | O=C(NCCN1CCOCC1)c1ccc(=O)oc1 | 515 | -7.5% (inactive) | 70.5% (active) | 102% | 0.12 | 1.12 | 0.0878 | 4.37% (inactive) | -0.481 (inactive) | -8.3e-05 (inactive) | 0.0085 (inactive) | inactive | -15.9% (inactive)
2 | COCC(C)Nc1ncnc2c1cnn2-c1ccc(Cl)cc1 (stereo unspecified) | 607 | -19.2% (inactive) | -34.4% (inactive) | 170% | 1.51 | -0.865 | 0.282 | 3.42% (inactive) | -0.398 (inactive) | -1.2e-05 (inactive) | 0.00516 (inactive) | inactive | 18.7% (inactive)
3 | COc1cc(C(=O)Nc2ccc(O)cc2C(=O)O)ccc1OC(C)=O | 645 | 3.6% (inactive) | 31.5% (inactive) | 95.3% | -0.0173 | 0.715 | -0.436 | 5.35% (inactive) | -0.547 (inactive) | -6.2e-05 (inactive) | 0.00561 (inactive) | inactive | 13.9% (inactive)
4 | CC(C)(C)NC(=O)/C=N/O | 637 | -13.4% (inactive) | -71.6% (inactive) | 166% | -0.0727 | -0.26 | 0.222 | 1.63% (inactive) | -0.466 (inactive) | -3.8e-05 (inactive) | 0.00655 (inactive) | inactive | 25.5% (inactive)
5 | C(=N\n1cnnc1)/c1cccc(Oc2ccccc2)c1 | 569 | -5.8% (inactive) | -140% (inactive) | 111% | -0.768 | 1.37 | 1.58 | -6.06% (inactive) | -0.515 (inactive) | -5.4e-05 (inactive) | 0.00705 (inactive) | inactive | 78.1% (active)
6 | CC(=O)N(Cc1ccccc1)c1ccc(C(=O)O)cc1 | 486 | -9.7% (inactive) | -65.3% (inactive) | 95.1% | -0.584 | 0.905 | 1.49 | 3.42% (inactive) | -0.454 (inactive) | 3.6e-05 (inactive) | 0.00471 (inactive) | inactive | 18% (inactive)
7 | CCOc1ccc(S(=O)(=O)N(C)CCO)cc1-c1nc2c(C(C)(C)C)nn(C)c2c(=O)[nH]1 | 637 | 4.6% (inactive) | -94.9% (inactive) | 165% | 0.365 | 1.27 | -0.248 | 1.12% (inactive) | -0.484 (inactive) | -3.4e-05 (inactive) | 0.00687 (inactive) | inactive | 8.59% (inactive)
